In brackets after ≈: the same amount, converted by molar mass.
Tests used:
[1] = Toxicity in guinea pig heart assessed as decrease in ventricular contraction at 30 uM relative to control; assay type: tissue-based, Cavia porcellus, Cardiac ventricle
[2] = Toxicity in guinea pig heart assessed as decrease in ventricular contraction at 10 uM relative to control; assay type: tissue-based, Cavia porcellus, Cardiac ventricle
Mus musculus [3] = assay: Toxicity in mouse assessed as effect on autonomic activity at 10 to 30 mg/kg, po by Irwin test; assay type: organism-based; design: dose 10-30 mg/kg, route oral; conditions: in vivo
In short: (§1)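 Irwin exploratory general behaviour study in male mice; single oral doses of 0, 10 and 30 mg/kg; behavioural, neurologic and autonomic effects observed.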

Mus musculus [4] = assay: Toxicity in mouse assessed as effect on neurological activity at 10 to 30 mg/kg, po by Irwin test; assay type: organism-based; design: dose 10-30 mg/kg, route oral; conditions: in vivo; in short: as §1
[5] = Elimination half life in Sprague-Dawley rat brain at 10 mg/kg, po; assay type: ADME, organism-based; design: dose 10 mg/kg, route oral; conditions: read-out: beta t1/2 (converted)
In short: (§2)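 Single-dose PK; male OF1 mice and male Sprague-Dawley rats, 2 mg/kg iv and 10 mg/kg po. Mouse vehicles: iv 50% 1-methyl-2-pyrrolidinone in saline (1.0 mg/mL); po 5% DMSO/0.5% MC/0.2% Tween80 (1.0 mg/mL). Rat vehicles: iv saline (0.5 mg/mL); po 0.5% MC/0.2% Tween80 (1.0 mg/mL). Plasma and brain exposure read as AUC0-∞ and t1/2.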

[6] = Tmax in Sprague-Dawley rat brain at 10 mg/kg, po; assay type: ADME, organism-based; design: dose 10 mg/kg, route oral
In short: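 Male Sprague-Dawley rats dosed 2 mg/kg iv in saline (0.5 mg/mL) and 10 mg/kg po in 0.5% MC/0.2% Tween80 (1.0 mg/mL); plasma and brain concentrations followed.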

[7] = Cmax in Sprague-Dawley rat plasma at 10 mg/kg, po; assay type: ADME, organism-based; design: dose 10 mg/kg, route oral
In short: (§3)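 Oral PK at 10 mg/kg po in male OF1 mice (vehicle 5% DMSO/0.5% MC/0.2% Tween80, 1.0 mg/mL) and male Sprague-Dawley rats (vehicle 0.5% MC/0.2% Tween80, 1.0 mg/mL). Cmax and tmax taken from plasma and brain concentration–time profiles.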

[8] = Elimination half life in Sprague-Dawley rat plasma at 2 mg/kg, iv; assay type: ADME, organism-based; design: dose 2 mg/kg, route intravenous; conditions: read-out: beta t1/2 (converted); in short: as §2
[9] = Tmax in OF1 mouse brain at 10 mg/kg, po; assay type: ADME, organism-based; design: dose 10 mg/kg, route oral
In short: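 Male OF1 mice given 2 mg/kg iv (50% 1-methyl-2-pyrrolidinone in saline, 1.0 mg/mL) and 10 mg/kg po (5% DMSO/0.5% MC/0.2% Tween80, 1.0 mg/mL); plasma and brain exposure measured; B/P ratio from iv AUC.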

[10] = Elimination half life in OF1 mouse plasma at 10 mg/kg, po; assay type: ADME, organism-based; design: dose 10 mg/kg, route oral; conditions: read-out: beta t1/2 (converted); in short: as §2
[11] = Cmax in OF1 mouse brain at 10 mg/kg, po; assay type: ADME, organism-based; design: dose 10 mg/kg, route oral; in short: as §3
[12] = AUC (0 to infinity) in OF1 mouse brain at 10 mg/kg, po; assay type: ADME, organism-based; design: time infinity, dose 10 mg/kg, route oral; in short: as §2
Cytochrome P450 2C19 = Cytochrome P450 2C19 (Homo sapiens, UniProt P33261); assay: Inhibition of CYP2C19 (unknown origin) after 4 hrs; assay type: ADME
[13] = Drug metabolism in human plasma at 100 ng/ml after 4 hrs; assay type: ADME, cell-free; conditions: read-out: Drug metabolism
In short: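 Compound spiked into blank plasma of human, mouse, rat, rabbit, macaque and dog at 100 ng/ml, then incubated in a 37 °C water bath for up to 4 h; percent metabolized reported.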

[14] = Drug metabolism in guinea pig liver microsomes; assay type: ADME, Cavia porcellus, Microsome; conditions: read-out: Drug metabolism
[15] = Drug metabolism in dog liver microsomes; assay type: ADME, Canis lupus familiaris; conditions: read-out: Drug metabolism
[16] = Drug metabolism in macaque liver microsomes; assay type: ADME, Microsome; conditions: macaca, read-out: Drug metabolism
[17] = Mutagenic activity in micronucleus (unknown origin) at 5 to 950 ug/mL in presence of human liver microsomes; assay type: toxicity
In short: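 In vitro micronucleus test; concentrations 5 to 950 µg/mL, run with and without metabolic activation by human liver microsomes.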

Salmonella typhimurium = assay: Genotoxicity in Salmonella typhimurium at 3 to 1000 ug/mL by Ames-2 test; assay type: toxicity, organism-based; conditions: salmonella enterica subsp. enterica serovar typhimurium
In short: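 Ames II bacterial mutagenicity test over 3 to 1000 µg/mL.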

[18] = Solubility of the compound in form of crystalline free base in water; assay type: physicochemical
Histamine H3 receptor = Histamine H3 receptor (Homo sapiens, UniProt Q9Y5N1); assay: Inverse agonist activity at human histamine H3 receptor (445 amino acid residues) expressed in CHO cells by CRE-luciferase reporter gene assay; assay type: functional, cell-based
[19] = Toxicity in po dosed mouse; conditions: in vivo

Sequence of Histamine H3 receptor (Q9Y5N1 whole entry): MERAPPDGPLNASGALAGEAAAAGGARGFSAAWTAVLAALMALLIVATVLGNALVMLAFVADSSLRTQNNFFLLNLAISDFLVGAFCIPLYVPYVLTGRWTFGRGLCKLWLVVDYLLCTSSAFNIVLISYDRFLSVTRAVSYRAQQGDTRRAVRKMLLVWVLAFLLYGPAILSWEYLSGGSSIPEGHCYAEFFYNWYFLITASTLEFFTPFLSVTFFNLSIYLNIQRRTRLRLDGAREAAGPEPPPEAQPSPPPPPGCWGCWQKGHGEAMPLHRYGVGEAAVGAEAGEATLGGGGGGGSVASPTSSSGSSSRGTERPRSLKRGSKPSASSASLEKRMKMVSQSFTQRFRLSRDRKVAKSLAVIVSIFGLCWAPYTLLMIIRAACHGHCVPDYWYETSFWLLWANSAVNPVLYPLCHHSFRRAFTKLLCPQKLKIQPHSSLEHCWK
Sequence of Cytochrome P450 2C19 (P33261 whole entry): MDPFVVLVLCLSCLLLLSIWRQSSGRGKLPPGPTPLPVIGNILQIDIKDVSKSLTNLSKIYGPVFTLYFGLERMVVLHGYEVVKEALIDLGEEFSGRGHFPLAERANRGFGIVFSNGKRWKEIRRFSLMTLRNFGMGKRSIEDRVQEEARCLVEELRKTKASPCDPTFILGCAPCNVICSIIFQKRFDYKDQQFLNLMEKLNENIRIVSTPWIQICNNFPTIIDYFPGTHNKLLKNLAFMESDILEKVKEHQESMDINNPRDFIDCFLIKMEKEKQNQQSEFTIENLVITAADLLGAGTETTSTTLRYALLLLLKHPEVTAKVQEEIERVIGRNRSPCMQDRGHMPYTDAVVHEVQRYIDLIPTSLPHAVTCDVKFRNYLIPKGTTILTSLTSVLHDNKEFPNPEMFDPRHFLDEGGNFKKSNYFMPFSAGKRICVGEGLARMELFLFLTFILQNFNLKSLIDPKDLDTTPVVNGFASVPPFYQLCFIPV

Compound: Cc1cc(N2CC[C@H](N3CCC[C@@H]3C)C2)ccc1NC(=O)c1c(C)noc1C
- inhibition at 30 µM [1]: 33%
- inhibition at 10 µM [2]: 23%
- Activity (Mus musculus [3]): Non-toxic
- Activity (Mus musculus [4]): Non-toxic
- half-life [5]: 9.4 h
- Tmax [6]: 1 h
- Cmax [7]: 749 ng/mL
- half-life [8]: 1.2 h
- Tmax [9]: 0.17 h
- half-life [10]: 1.8 h
- Cmax [11]: 2620 ng/mL
- AUC(0-inf) [12]: 3100 ng·h/mL
- IC50 (Cytochrome P450 2C19): > 100000 nM
- metabolised at 4 h, 100 ng/ml [13]: < 5%
- metabolised [14]: 35%
- metabolised [15]: < 5%
- metabolised [16]: < 5%
- Activity [17]: Non-toxic
- Activity (Salmonella typhimurium): Non-toxic
- solubility [18]: 110 µg/mL (≈ 288 µM)
- EC50 (Histamine H3 receptor): 0.7 nM
- MTD [19]: 30 mg/kg

— ChEMBL document CHEMBL3085708, “Identification and profiling of 3,5-dimethyl-isoxazole-4-carboxylic acid [2-methyl-4-((2S,3'S)-2-methyl-[1,3']bipyrrolidinyl-1'-yl)phenyl] amide as histamine H(3) receptor antagonist for the treatment of depression” (Bioorg Med Chem Lett, 2013)
